Experimental data collected from several papers.
Each line is one published result; the experiments were not run side by side.
Target: Tyrosine-protein kinase Mer (MERTK, Homo sapiens, UniProt Q12866)
Residues used in one study (Q12866 21-999): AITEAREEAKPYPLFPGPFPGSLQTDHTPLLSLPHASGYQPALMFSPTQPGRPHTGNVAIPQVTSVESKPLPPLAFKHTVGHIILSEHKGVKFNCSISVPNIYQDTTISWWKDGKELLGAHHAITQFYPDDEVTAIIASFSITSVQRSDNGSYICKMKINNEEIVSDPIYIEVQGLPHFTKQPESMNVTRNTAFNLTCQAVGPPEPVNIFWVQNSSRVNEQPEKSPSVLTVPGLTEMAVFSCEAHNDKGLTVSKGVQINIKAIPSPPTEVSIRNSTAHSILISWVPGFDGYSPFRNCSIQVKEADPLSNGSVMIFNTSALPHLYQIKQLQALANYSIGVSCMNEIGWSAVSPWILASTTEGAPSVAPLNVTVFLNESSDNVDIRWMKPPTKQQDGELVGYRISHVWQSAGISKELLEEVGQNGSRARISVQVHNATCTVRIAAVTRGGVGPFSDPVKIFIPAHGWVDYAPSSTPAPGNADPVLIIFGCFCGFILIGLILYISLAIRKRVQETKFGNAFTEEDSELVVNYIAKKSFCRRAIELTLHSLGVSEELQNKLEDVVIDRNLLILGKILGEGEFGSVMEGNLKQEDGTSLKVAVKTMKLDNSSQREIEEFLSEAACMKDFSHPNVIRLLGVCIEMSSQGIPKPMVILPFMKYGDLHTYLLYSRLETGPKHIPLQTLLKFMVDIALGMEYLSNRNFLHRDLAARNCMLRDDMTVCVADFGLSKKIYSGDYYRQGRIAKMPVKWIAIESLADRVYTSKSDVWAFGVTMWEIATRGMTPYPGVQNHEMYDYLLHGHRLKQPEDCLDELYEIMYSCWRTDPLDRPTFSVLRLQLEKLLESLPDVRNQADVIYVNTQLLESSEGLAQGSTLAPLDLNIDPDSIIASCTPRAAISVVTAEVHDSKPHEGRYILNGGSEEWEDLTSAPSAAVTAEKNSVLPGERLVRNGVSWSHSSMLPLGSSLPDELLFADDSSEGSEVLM

For COc1cc2ncnc(Nc3ccc(Oc4ccccc4)cc3C)c2cc1OC, the inhibition was 87% (enzyme activity, inhibitor; 1 µM).
With CC/C(=N\NC(=O)NCc1cccc(O)c1)c1ccc(O)c(C)c1O the inhibition was 5% (enzyme activity, inhibitor; 0.1 µM).
COc1cc(Cl)c(C(=O)N[C@@H](CN[C@H]2CC[C@@H](N)CC2)Cc2ccc(C#N)cc2)cc1-c1ccc(CN[C@H](C)c2ccc(C)cc2)o1 has a remaining activity of 99% (enzyme activity, inhibitor; 1 µM).
For COc1cc2c(N3CCN(C(=O)Nc4ccc(OC(C)C)cc4)CC3)ncnc2cc1OCCCN1CCCCC1, the remaining signal was 106% (cell-free assay; 0.5 µM).
With Cn1c2c(c3ccc(Cl)c(Cl)c31)C(C#N)C1(CCCC1)NC2=O (stereo not drawn) the ΔTm was -0.5 °C (thermal stability, DSF; 10 µM).
For CN1CC(Oc2cnc(C#N)cc2-c2ccn3nc(NC(=O)C4CC4)cc3c2)C1, the inhibition was 0% (enzyme activity, inhibitor; 1 µM).
The remaining activity of O=c1cc(-c2cccc3c2Sc2ccccc2S3)oc(N2CCOCC2)c1 is reported as 97% (enzyme activity, inhibitor; 0.5 µM).
Cc1ccc(C(=O)NCc2ccsc2)cc1C#Cc1cn(C(C)C)c2ncnc(N)c12 gave an activity vs control of 71% (enzyme activity, inhibitor; 1 µM).
CCN(CC)CCNC(=O)c1c(C)[nH]c(/C=C2\C(=O)Nc3ccc(F)cc32)c1C gave an inhibition of 98% (enzyme activity, inhibitor; 10 µM).
CC(C)(C)c1nc2c(s1)c1nc(N)ncc1c1ccc(NS(=O)(=O)c3c(F)cccc3F)c(F)c12 has a remaining activity of 124% (enzyme activity, inhibitor, radiometric; 1 µM).
Cc1ccc(Nc2nccc(N(C)c3ccc4c(C)n(C)nc4c3)n2)cc1S(N)(=O)=O gave an inhibition of 87% (enzyme activity, inhibitor; 10 µM).
The inhibition of CCCS(=O)(=O)Nc1ccc(F)c(C(=O)c2c[nH]c3ncc(-c4ccc(Cl)cc4)cc23)c1F is reported as under 10% (enzyme activity, inhibitor; 1 µM).
For O=C(NC[C@@H]1[C@H]2CN(C(=O)OCc3cc(C(F)(F)F)cc(C(F)(F)F)c3)C[C@@H]12)c1ccc2[nH]nnc2c1, the remaining binding was 100% (cell-free assay, competition with immobilised ligand; 1 µM).
With Cn1c2c(c3ccc(Cl)c(Cl)c31)C(C#N)C1(CCNCC1)NC2=O (racemic) the ΔTm was 0.5 °C (thermal stability, DSF; 10 µM).
The activity vs control of Cc1cc(NC(=O)c2cccc3cc(-c4cccc5[nH]nc(N)c45)ccc23)ccc1F is reported as 96% (enzyme activity, inhibitor; 0.1 µM).
Cn1c2c(Cl)c(Cl)ccc2c2cc(N)[nH]c(=O)c21 gave a ΔTm of 0.1 °C (thermal stability, DSF; 10 µM).
With Cc1c[nH]c2nccc(Oc3c(F)cc(Nc4cc(Cl)nc(N)n4)cc3F)c12 the remaining binding was 100% (cell-free assay, competition with immobilised ligand; 0.1 µM).
The ΔTm of CC1(C)NC(=O)c2[nH]c3c(Cl)c(Cl)ccc3c2C1C#N (stereo not drawn) is reported as -1.1 °C (thermal stability, DSF; 10 µM).
With CCCCN(CCCC)C(=O)CN1C[C@H](c2cc(OC)c3c(c2)OCO3)[C@@H](C(=O)O)[C@@H]1CC(C)(C)CCC the remaining binding was 100% (cell-free assay, competition with immobilised ligand; 1 µM).
For CCCOc1ccc(OC)c(F)c1C(=O)c1ccc(C(=O)N[C@@H]2CNC[C@H]2NC(=O)c2ccc3[nH]ncc3c2)cc1, the remaining activity was 36% (enzyme activity, inhibitor; 10 µM).
CC(C)CC(=O)N1CCc2nc(-c3ccc(Br)cc3)nc(N(C)Cc3ccccc3)c2C1 gave a remaining binding of 100% (cell-free assay, competition with immobilised ligand; 0.1 µM).
For CNC(=O)c1cc(Oc2ccc(NC(=O)Nc3ccc(Cl)c(C(F)(F)F)c3)cc2)ccn1, the inhibition was 82% (enzyme activity, inhibitor; 10 µM).
For CNCc1ccccc1-c1csc([C@@H](C)Nc2nc(C)nc3cc(OC)c(OC)cc23)c1, the remaining binding was 61% (cell-free assay, competition with immobilised ligand; 1 µM).
The remaining signal of O=C1NC(=O)c2cc(Nc3ccc(F)cc3)c(Nc3ccc(F)cc3)cc21 is reported as 97.4% (cell-free assay; 0.5 µM).
Cn1nc(C(F)(F)F)cc1-c1cnc(N2CCc3cc(S(=O)(=O)Nc4c(F)cc(Cl)cc4F)cc(N4CCCC4=O)c32)nc1 has a remaining binding of 100% (cell-free assay, competition with immobilised ligand; 1 µM).
For O=C(Nc1cnn(-c2csc(C(=O)NC3COC3)c2)c1)Nc1c(F)cccc1Cl, the remaining activity was 77.1% (enzyme activity, inhibitor; 5 µM).
For CN1CCC2(CC1)NC(=O)c1c(c3ccc(Cl)c(Cl)c3n1C)C2C#N (racemic), the ΔTm was -0.4 °C (thermal stability, DSF; 10 µM).
With Cc1nccc(COC(=O)N2C[C@@H]3[C@@H](CNC(=O)c4ccc5[nH]nnc5c4)[C@@H]3C2)n1 the remaining binding was 100% (cell-free assay, competition with immobilised ligand; 1 µM).
Cn1c2c(c3ccccc31)C(C#N)C(C)(C)NC2=O (stereo not drawn) gave a ΔTm of 0.8 °C (thermal stability, DSF; 10 µM).
With CO[C@H]1CC[C@H](CNc2ccc(S(=O)(=O)NC(=O)c3ccc(N4CCN(CC5=C(c6ccc(Cl)cc6)CC(C)(C)CC5)CC4)cc3Oc3cnc4[nH]ccc4c3)cc2[N+](=O)[O-])CC1 the remaining binding was 85% (cell-free assay, competition with immobilised ligand; 1 µM).
